# Source: ChEMBL document CHEMBL1141109, “Synthesis of an estrogen receptor beta-selective radioligand: 5-[18F]fluoro-(2R,3S)-2,3-bis(4-hydroxyphenyl)pentanenitrile and comparison of in vivo distribution with 16alpha-[18F]fluoro-17beta-estradiol” (J Med Chem, 2005)
# Columns and labels:
# [1] = Biodistribution of [18F]FEDPN in beta estrogen receptor knock out mouse liver after 30 min; (n=3); type: ADME, organism-based; details: in vivo, 0.5 h
# Summary of the method: (§1)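 αERKO and βERKO mice, staged by daily vaginal smears and kept on estrogen-free chow, were studied in a nonestrous stage. Each mouse received 11 μCi of tracer in 130 μL of 10% ethanol/saline. Mice were killed at 30 min, 1 h or 2 h (n = 3 each). Organs were removed, blotted, weighed and gamma-counted against an injectate standard. Uptake is given as %ID/g ± SD.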
# [2] = Biodistribution of [18F]-FEDPN in rat uterus after 2 h when given in tail vein; (n=5); type: ADME, organism-based; details: in vivo, iv
# Summary of the method: (§2)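 Immature female Sprague–Dawley rats (<25 days old) anesthetized with isoflurane/O2. Given 20 µCi tracer by tail vein in 150 µL of 20% ethanol/saline. […] Killed at 30 min, 1 h or 2 h. Blood and organs blotted, weighed and gamma-counted against a standard dilution of the injectate. Reported as %ID/g ± SD, n=5.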
# [3] = Biodistribution of [18F]FEDPN in rat blood after 30 min when given in tail vein; (n=5); type: ADME, organism-based; details: in vivo, iv, 0.5 h
# Summary of the method: (§3)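 Immature female Sprague–Dawley rats (<25 days old) under isoflurane/O2 got 20 µCi tracer in 150 µL 20% ethanol/saline by tail vein. […] Rats were killed at 30 min, 1 h or 2 h. Organs were blotted, weighed and gamma-counted against an injectate standard. Data are %ID/g ± SD, five rats per point.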
# [4] = Biodistribution of [18F]FEDPN in rat liver after 30 min when given in tail vein; (n=5); type: ADME, organism-based; details: in vivo, iv, 0.5 h; summary of the method: as §3
# [5] = Biodistribution of [18F]FEDPN in beta estrogen receptor knock out mouse lung after 2 h; (n=3); type: ADME, organism-based; details: in vivo; summary of the method: as §1
# [6] = Biodistribution of [18F]FEDPN in alpha estrogen receptor knock out mouse bone after 2 h; (n=3); type: ADME, organism-based, Bone element; details: in vivo
# Summary of the method: (§4)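 ERKO female mice (αERKO or βERKO), rested 48 h after shipping, placed on estrogen-free chow, and staged by daily vaginal smears. Injected in a nonestrous stage with 11 µCi [18F]FEDPN in 130 µL of 10% ethanol/saline. Killed at 30 min, 1 h or 2 h. Organs counted and reported as %ID/g ± SD, three animals per point.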
# [7] = Biodistribution of [18F]-FEDPN in rat heart after 1 hr when given in tail vein; (n=5); type: ADME, organism-based; details: in vivo, iv; summary of the method: as §2
# [8] = Biodistribution of [18F]FEDPN in rat spleen after 1 h when given in tail vein; (n=5); type: ADME, organism-based; details: in vivo, iv; summary of the method: as §3
# [9] = Biodistribution of [18F]-FEDPN in rat uterus after 1 hr when given in tail vein; (n=5); type: ADME, organism-based; details: in vivo, iv; summary of the method: as §2
# [10] = Biodistribution of [18F]FEDPN in rat muscle after 30 min when given in tail vein; (n=5); type: ADME, organism-based, Muscle tissue; details: in vivo, iv, 0.5 h; summary of the method: as §3
# [11] = Biodistribution of [18F]FEDPN in rat spleen after 30 min when given in tail vein; (n=5); type: ADME, organism-based; details: in vivo, iv, 0.5 h; summary of the method: as §3
# [12] = Biodistribution of [18F]FEDPN in rat uterus after 30 min when given in tail vein; (n=5); type: ADME, organism-based; details: in vivo, iv, 0.5 h; summary of the method: as §3
# [13] = Biodistribution of [18F]-FEDPN in rat blood after 1 hr block when given in tail vein; (n=5); type: ADME, organism-based; details: in vivo, iv; summary of the method: as §2
# [14] = Biodistribution of [18F]FEDPN in rat liver after 1 h block when given in tail vein; (n=5); type: ADME, organism-based; details: in vivo, iv; summary of the method: as §3
# [15] = Biodistribution of [18F]-FEDPN in rat kidney after 1 hr block when given in tail vein; (n=5); type: ADME, organism-based; details: in vivo, iv; summary of the method: as §2
# [16] = Biodistribution of [18F]FEDPN in rat thymus after 1 h block when given in tail vein; (n=5); type: ADME, organism-based; details: in vivo, iv; summary of the method: as §3
# [17] = Biodistribution of [18F]FEDPN in rat ovaries after 1 h block when given in tail vein; (n=5); type: ADME, organism-based, Female gonad; details: in vivo, iv; summary of the method: as §3
# [18] = Biodistribution of [18F]FEDPN in beta estrogen receptor knock out mouse kidney after 2 h; (n=3); type: ADME, organism-based; details: in vivo; summary of the method: as §1
# [19] = Biodistribution of [18F]FEDPN in alpha estrogen receptor knock out mouse uterus after 2 h; (n=3); type: ADME, organism-based; details: in vivo; summary of the method: as §1
# [20] = Biodistribution of [18F]FEDPN in alpha estrogen receptor knock out mouse kidney after 2 h; (n=3); type: ADME, organism-based; details: in vivo; summary of the method: as §4
# [21] = Biodistribution of [18F]FEDPN in alpha estrogen receptor knock out mouse muscle after 2 h; (n=3); type: ADME, organism-based, Muscle tissue; details: in vivo; summary of the method: as §1
# [22] = Biodistribution of [18F]FEDPN in alpha estrogen receptor knock out mouse thymus after 2 h; (n=3); type: ADME, organism-based; details: in vivo; summary of the method: as §1
# [23] = target: Estrogen receptor (Mus musculus) (UniProt O08537+P19785); assay: Ratio of [18F]FEDPN uptake in uterus of ERbeta KO-mouse (diestrus) and ERalpha KO-mouse (nonestrus) after 2 hr
# [24] = Biodistribution of [18F]FES in alpha estrogen receptor knock out mouse muscle after 30 min; (n=3); type: ADME, organism-based, Muscle tissue; details: in vivo, 0.5 h
# [25] = Biodistribution of [18F]FES in alpha estrogen receptor knock out mouse uterus after 30 min; (n=3); type: ADME, organism-based; details: in vivo, 0.5 h
# [26] = Biodistribution of [18F]FES in beta estrogen receptor knock out mouse ovaries after 30 min; (n=3); type: ADME, organism-based, Female gonad; details: in vivo, 0.5 h
# [27] = Biodistribution of [18F]-FES in beta estrogen receptor knock out mouse bone after 30 min(n=2); mice in nonestrus stage; type: ADME, organism-based, Bone element; details: in vivo, 0.5 h
# Summary of the method: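 Female βERKO mice on estrogen-free chow were staged by vaginal smear and used in a nonestrus (diestrus) stage. Each received 13 µCi [18F]FES in 100 µL 10% ethanol/saline and was sacrificed at 30 min (n = 2). Uptake is given as %ID/g ± SD.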
# [28] = Biodistribution of [18F]FES in beta estrogen receptor knock out mouse lung after 30 min(n=2); mice in nonestrus stage; type: ADME, organism-based; details: in vivo, 0.5 h
# [29] = Biodistribution of [18F]-FES in alpha estrogen receptor knock out mouse bone after 30 min; (n=3); type: ADME, organism-based, Bone element; details: in vivo, 0.5 h
# Summary of the method: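 Female αERKO mice rested 48 h after shipping and fed estrogen-free chow. Estrous stage was checked by daily vaginal smears, and mice were used in diestrus. Each received 13 µCi [18F]FES in 100 µL 10% ethanol/saline. Animals were sacrificed at 30 min, 1 h or 2 h (n = 3 each). Tissue uptake is reported as %ID/g ± SD.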
# [30] = Biodistribution of [18F]FES in beta estrogen receptor knock out mouse uterus after 30 min(n=2); mice in nonestrus stage; type: ADME, organism-based; details: in vivo, 0.5 h
# [31] = Biodistribution of [18F]FES in alpha estrogen receptor knock out mouse ovaries after 1 h; (n=3); type: ADME, organism-based, Female gonad; details: in vivo
# Summary of the method: (§5)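 Female αERKO mice were rested 48 h after shipping and fed estrogen-free chow. They were staged by daily vaginal smears and studied in diestrus. Each received 13 µCi [18F]FES in 100 µL 10% ethanol/saline and was sacrificed at 30 min, 1 h or 2 h (n = 3 per time). Tissue uptake is given as %ID/g ± SD.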
# [32] = Biodistribution of [18F]FES in beta estrogen receptor knock out mouse muscle after 1 h; (n=3); type: ADME, organism-based, Muscle tissue; details: in vivo
# [33] = Biodistribution of [18F]FES in beta estrogen receptor knock out mouse blood after 2 h; (n=3); type: ADME, organism-based; details: in vivo
# [34] = Biodistribution of [18F]-FES in alpha estrogen receptor knock out mouse muscle after 1 h; (n=3); type: ADME, organism-based, Muscle tissue; details: in vivo; summary of the method: as §5
# [35] = Biodistribution of [18F]FES in alpha estrogen receptor knock out mouse uterus after 2 h; (n=3); type: ADME, organism-based; details: in vivo
# Estrogen receptor (Mus musculus), sequence (O08537 whole entry, looked up): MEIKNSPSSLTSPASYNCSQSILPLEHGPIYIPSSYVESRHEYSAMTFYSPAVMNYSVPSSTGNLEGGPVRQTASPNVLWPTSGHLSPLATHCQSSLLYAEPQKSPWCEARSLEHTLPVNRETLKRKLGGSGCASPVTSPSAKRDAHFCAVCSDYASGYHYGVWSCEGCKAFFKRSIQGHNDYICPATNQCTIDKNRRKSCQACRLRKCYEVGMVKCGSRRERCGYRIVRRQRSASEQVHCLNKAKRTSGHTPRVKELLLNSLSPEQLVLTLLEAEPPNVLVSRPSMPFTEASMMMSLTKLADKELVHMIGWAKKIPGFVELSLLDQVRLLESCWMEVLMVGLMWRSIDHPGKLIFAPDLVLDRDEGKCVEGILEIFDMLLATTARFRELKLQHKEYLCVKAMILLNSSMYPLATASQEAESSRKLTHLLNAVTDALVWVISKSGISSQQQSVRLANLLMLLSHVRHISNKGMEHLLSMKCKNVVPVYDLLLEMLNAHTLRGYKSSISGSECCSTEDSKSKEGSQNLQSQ
# Estrogen receptor (Mus musculus), sequence (P19785 whole entry, looked up): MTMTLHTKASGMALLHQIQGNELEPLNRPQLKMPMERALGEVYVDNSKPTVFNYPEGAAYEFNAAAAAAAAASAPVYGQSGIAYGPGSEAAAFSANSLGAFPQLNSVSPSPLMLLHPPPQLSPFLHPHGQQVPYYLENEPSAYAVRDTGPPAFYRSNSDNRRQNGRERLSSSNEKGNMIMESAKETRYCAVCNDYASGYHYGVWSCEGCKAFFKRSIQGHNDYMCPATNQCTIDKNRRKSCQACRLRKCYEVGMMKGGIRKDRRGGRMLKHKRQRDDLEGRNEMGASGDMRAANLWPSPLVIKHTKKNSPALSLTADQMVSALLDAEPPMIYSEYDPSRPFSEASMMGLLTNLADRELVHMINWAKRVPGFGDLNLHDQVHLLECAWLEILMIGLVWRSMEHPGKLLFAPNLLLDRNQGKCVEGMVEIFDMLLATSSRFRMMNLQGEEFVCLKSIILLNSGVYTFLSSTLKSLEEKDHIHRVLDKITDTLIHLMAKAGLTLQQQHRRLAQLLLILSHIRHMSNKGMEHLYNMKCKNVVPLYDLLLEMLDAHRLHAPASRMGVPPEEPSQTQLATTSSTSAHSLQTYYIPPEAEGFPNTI
structure (smiles),measurement,setting,value
N#C[C@H](c1ccc(O)cc1)[C@@H](CCF)c1ccc(O)cc1,Biodistribution,[1],4.55 %ID/g
same,Biodistribution,[2],0.28 %ID/g
same,Biodistribution,[3],0.64 %ID/g
same,Biodistribution,[4],1.42 %ID/g
same,Biodistribution,[5],0.44 %ID/g
same,Biodistribution,[6],5.45 %ID/g
same,Biodistribution,[7],0.29 %ID/g
same,Biodistribution,[8],0.16 %ID/g
same,Biodistribution,[9],0.74 %ID/g
same,Biodistribution,[10],0.57 %ID/g
same,Biodistribution,[11],0.31 %ID/g
same,Biodistribution,[12],0.95 %ID/g
same,Biodistribution,[13],0.3 %ID/g
same,Biodistribution,[14],0.76 %ID/g
same,Biodistribution,[15],1.01 %ID/g
same,Biodistribution,[16],0.16 %ID/g
same,Biodistribution,[17],0.26 %ID/g
same,Biodistribution,[18],1.39 %ID/g
same,Biodistribution,[19],0.24 %ID/g
same,Biodistribution,[20],1.94 %ID/g
same,Biodistribution,[21],0.36 %ID/g
same,Biodistribution,[22],0.28 %ID/g
same,Ratio,[23],1.29
C[C@]12CC[C@@H]3c4ccc(O)cc4CC[C@H]3[C@@H]1C[C@@H](F)[C@@H]2O [FLUOROESTRADIOL],Biodistribution,[24],0.77 %ID/g
same,Biodistribution,[25],2.4 %ID/g
same,Biodistribution,[26],6.54 %ID/g
same,Biodistribution,[27],1.26 %ID/g
same,Biodistribution,[28],3.57 %ID/g
same,Biodistribution,[29],0.44 %ID/g
same,Biodistribution,[30],18.86 %ID/g
same,Biodistribution,[31],0.49 %ID/g
same,Biodistribution,[32],1.29 %ID/g
same,Biodistribution,[33],0.16 %ID/g
same,Biodistribution,[34],0.18 %ID/g
same,Biodistribution,[35],0.36 %ID/g
